Data: ChEMBL document CHEMBL3351593, “Potent nonimmunosuppressive cyclophilin inhibitors with improved pharmaceutical properties and decreased transporter inhibition” (J Med Chem, 2014)

Columns and labels:
Hepatitis C virus [1] = test: Antiviral activity against HCV subtype 1b in human Huh7.5 cells expressing subgenomic HCV replicons and coexpressing luciferase reporter gene; format: functional, cell-based, Hepacivirus hominis; details: genotype 1b, Huh-7
Method in brief: (§1)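 Stable Huh7.5 lines carrying genotype 1a or 1b subgenomic replicons with luciferase reporter, made by RNA electroporation and G418 selection. Assay run in phenol red-free DMEM without G418, sixteen half-log compound dilutions, in triplicate. Luciferase signal read after 72 h relative to DMSO controls, giving EC50.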

[2] = molecular target: Peptidyl-prolyl cis-trans isomerase B (Homo sapiens, UniProt P23284); test: Binding affinity to human cyclophilin B by surface plasmon resonance method
Chain of Peptidyl-prolyl cis-trans isomerase B (P23284 whole entry): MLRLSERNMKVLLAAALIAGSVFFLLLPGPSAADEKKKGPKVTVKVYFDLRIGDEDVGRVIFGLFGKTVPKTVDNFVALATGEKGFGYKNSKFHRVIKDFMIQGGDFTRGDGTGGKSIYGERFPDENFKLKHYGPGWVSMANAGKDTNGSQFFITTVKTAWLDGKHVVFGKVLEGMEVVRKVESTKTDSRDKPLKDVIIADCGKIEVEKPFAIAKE
Method in brief: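 Biotinylated cyclophilin proteins examined by single-cycle kinetics SPR. Running buffer 10 mM HEPES pH 7.4, 150 mM NaCl, 0.05% P20, 3% DMSO, with inhibitor. Each concentration injected for 1 min at 50 μL/min, then 10 min dissociation. kon, koff and KD obtained from a 1:1 binding fit.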

[3] = molecular target: Peptidyl-prolyl cis-trans isomerase F, mitochondrial (Homo sapiens, UniProt P30405); test: Binding affinity to human cyclophilin F by surface plasmon resonance method
Chain of Peptidyl-prolyl cis-trans isomerase F, mitochondrial (P30405 whole entry): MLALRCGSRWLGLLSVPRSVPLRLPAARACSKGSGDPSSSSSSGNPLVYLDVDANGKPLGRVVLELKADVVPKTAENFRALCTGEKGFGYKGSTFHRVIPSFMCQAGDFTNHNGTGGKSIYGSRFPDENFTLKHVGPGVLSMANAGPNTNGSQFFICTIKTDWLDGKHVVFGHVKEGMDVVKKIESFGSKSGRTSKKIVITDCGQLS
Method in brief: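 Surface plasmon resonance with biotinylated cyclophilin protein, single-cycle kinetics. Running buffer 10 mM HEPES pH 7.4, 150 mM NaCl, 0.05% P20, 3% DMSO, with inhibitor present. Compound injected at several concentrations, 1 min contact each at 50 μL/min, then 10 min final dissociation. kon, koff and KD obtained from a 1:1 binding model fit.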

Hepatitis C virus [4] = test: Antiviral activity against HCV subtype 1a in human Huh7.5 cells expressing subgenomic HCV replicons and coexpressing luciferase reporter gene; format: functional, cell-based, Hepacivirus hominis; details: Huh-7; method in brief: as §1
Hepatitis C virus [5] = test: Antiviral activity against HCV subtype 1b in human Huh7.5 cells expressing subgenomic HCV replicons and coexpressing luciferase reporter gene in presence of 40% human serum; format: functional, cell-based, Hepacivirus hominis; details: genotype 1b, Huh-7
Method in brief: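 Genotype 1b luciferase replicon in Huh7.5 cells with 40% human serum added to the assay medium, in phenol red-free DMEM without G418. Sixteen half-log dilutions in triplicate. Luciferase read after 72 h relative to DMSO-treated cells, giving EC50.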

[6] = Cytotoxicity against human MT4 cells by CDCF probe based assay; format: cell-based
PBMC = test: Cytotoxicity against PHA-stimulated human PBMC by 5-bromo-2'-deoxyuridine incorporation assay; format: cell-based
Method in brief: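 Fresh PBMCs from two human donors in X-VIVO 15 medium, stimulated with PHA. Seven concentrations taken from a half-log series. Incubated 60 h at 37 °C, 5% CO2, with BrdU added for the final 12 h. Incorporation read by anti-BrdU ELISA at 450 nm. Percent inhibition against PHA-stimulated untreated cells after background subtraction, four-parameter fit giving IC50.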

[7] = molecular target: T1, Solute carrier organic anion transporter family member 1B1 (Homo sapiens, UniProt Q9Y6L6); test: Inhibition of OATP1B1 (unknown origin) expressed in HEK293 cells using [3H]estradiol-17beta-glucuronide substrate; format: ADME, cell-based
T1 sequence (Q9Y6L6 whole entry): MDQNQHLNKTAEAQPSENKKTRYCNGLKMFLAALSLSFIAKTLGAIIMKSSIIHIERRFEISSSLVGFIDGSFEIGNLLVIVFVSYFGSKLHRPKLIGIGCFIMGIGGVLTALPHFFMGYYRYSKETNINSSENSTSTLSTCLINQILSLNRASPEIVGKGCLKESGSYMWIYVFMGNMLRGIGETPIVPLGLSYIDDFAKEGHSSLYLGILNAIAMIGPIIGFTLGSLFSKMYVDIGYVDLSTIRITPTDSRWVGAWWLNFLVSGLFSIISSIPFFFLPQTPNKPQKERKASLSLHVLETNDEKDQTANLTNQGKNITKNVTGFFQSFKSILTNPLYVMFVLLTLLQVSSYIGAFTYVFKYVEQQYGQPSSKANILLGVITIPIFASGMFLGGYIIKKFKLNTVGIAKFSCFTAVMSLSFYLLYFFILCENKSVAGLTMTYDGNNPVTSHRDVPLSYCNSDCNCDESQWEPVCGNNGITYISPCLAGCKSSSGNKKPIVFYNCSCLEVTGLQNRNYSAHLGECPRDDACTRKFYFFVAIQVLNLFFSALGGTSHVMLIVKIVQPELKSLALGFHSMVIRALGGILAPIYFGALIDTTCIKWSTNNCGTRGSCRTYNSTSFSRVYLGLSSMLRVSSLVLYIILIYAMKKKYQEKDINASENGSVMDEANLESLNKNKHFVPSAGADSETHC
Method in brief: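 Recombinant OATP1B1 or OATP1B3 expressed in HEK293 cells, with [3H]estradiol-17β-glucuronide as substrate; IC50 determined.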

[8] = molecular target: T2, Broad substrate specificity ATP-binding cassette transporter ABCG2 (Homo sapiens, UniProt Q9UNQ0); test: Inhibition of BCRP (unknown origin) expressed in T8 cells using Bodipy FL-prazosin substrate; format: ADME, cell-based
T2 sequence (Q9UNQ0 whole entry): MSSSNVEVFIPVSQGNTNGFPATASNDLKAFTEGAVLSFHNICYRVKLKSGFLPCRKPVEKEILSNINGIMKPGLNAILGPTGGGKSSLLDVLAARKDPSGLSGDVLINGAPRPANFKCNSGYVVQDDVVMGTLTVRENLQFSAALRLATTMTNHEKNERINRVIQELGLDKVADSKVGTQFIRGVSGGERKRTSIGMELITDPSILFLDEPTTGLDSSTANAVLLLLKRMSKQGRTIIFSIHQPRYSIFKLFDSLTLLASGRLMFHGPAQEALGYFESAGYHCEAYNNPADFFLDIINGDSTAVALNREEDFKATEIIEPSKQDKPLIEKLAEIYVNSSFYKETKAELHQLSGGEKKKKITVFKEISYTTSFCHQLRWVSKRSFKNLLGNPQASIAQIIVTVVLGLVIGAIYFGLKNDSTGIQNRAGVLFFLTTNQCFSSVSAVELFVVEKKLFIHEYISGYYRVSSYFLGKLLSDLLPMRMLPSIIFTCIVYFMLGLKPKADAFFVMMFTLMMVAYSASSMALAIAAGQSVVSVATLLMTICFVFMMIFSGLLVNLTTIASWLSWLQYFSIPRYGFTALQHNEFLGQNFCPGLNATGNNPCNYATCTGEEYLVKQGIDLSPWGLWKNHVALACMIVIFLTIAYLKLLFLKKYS
Method in brief: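 BCRP activity in T8 cells, measured with Bodipy FL-prazosin as substrate; IC50 reported.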

[9] = molecular target: ATP-dependent translocase ABCB1 (Homo sapiens, UniProt P08183); test: Inhibition of MDR1 (unknown origin) expressed in MDA T0.3 cells using rhodamine 123 substrate; format: ADME, cell-based
Chain of ATP-dependent translocase ABCB1 (P08183 whole entry): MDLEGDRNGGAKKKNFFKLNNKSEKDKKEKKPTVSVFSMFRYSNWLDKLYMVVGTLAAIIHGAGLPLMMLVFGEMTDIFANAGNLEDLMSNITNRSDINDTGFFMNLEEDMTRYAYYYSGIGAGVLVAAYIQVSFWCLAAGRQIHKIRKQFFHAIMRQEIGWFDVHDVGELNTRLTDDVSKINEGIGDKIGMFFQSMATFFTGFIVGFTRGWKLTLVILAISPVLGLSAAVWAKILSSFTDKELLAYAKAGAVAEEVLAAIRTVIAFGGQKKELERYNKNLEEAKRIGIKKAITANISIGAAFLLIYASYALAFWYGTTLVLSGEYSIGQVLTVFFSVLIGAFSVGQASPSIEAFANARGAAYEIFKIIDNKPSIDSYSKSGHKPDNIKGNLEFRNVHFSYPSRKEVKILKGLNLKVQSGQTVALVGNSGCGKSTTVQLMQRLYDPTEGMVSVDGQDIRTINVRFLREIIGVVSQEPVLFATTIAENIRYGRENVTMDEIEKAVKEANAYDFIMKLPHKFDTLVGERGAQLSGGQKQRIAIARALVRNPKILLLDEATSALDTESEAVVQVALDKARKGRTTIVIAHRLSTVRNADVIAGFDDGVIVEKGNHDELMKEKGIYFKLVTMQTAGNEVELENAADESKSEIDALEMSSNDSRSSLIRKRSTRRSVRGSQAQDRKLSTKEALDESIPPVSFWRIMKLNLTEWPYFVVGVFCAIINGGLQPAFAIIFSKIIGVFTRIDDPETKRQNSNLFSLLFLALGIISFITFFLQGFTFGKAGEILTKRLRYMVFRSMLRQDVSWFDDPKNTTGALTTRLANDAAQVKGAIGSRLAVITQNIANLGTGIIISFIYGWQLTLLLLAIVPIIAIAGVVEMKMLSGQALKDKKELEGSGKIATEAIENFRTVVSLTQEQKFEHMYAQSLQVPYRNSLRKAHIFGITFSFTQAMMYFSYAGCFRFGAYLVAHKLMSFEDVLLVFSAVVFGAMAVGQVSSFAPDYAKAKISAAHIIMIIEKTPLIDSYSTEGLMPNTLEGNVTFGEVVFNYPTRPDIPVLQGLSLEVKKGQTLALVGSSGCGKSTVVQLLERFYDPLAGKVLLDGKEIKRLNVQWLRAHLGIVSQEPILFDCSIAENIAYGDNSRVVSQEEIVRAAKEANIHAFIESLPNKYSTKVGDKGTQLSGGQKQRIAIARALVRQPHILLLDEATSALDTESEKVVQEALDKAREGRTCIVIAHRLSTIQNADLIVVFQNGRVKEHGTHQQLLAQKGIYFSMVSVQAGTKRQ
Method in brief: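 MDR1 activity in MDA T0.3 cells, measured with rhodamine 123 as substrate; IC50 reported.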

[10] = AUC in rat blood at 25 mg/kg, po after 72 hrs; format: ADME, organism-based; design: time < 72 hr, dose 25 mg/kg, route oral; details: whole blood
Method in brief: (§2)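 Oral dosing as a solution in MEPC: rat 25 mg/kg, dog 1 mg/kg. Blood and plasma collected separately over 0−72 h and AUC computed for each matrix.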

[11] = AUC in rat plasma at 25 mg/kg, po after 72 hrs; format: ADME, organism-based; design: time < 72 hr, dose 25 mg/kg, route oral; method in brief: as §2
[12] = AUC in dog blood at 1 mg/kg, po after 72 hrs; format: ADME, organism-based, Canis lupus familiaris; design: time < 72 hr, dose 1 mg/kg, route oral; details: whole blood; method in brief: as §2

SMILES | EC50 (Hepatitis C virus [1]) [µM] | Kd [2] [µM] | Kd [3] [µM] | EC50 (Hepatitis C virus [4]) [µM] | EC50 (Hepatitis C virus [5]) [µM] | CC50 [6] [µM] | IC50 (PBMC) [µM] | IC50 [7] [µM] | IC50 [8] [µM] | IC50 [9] [µM] | AUC at 72 h [10] [µM·h] | AUC at 72 h [11] [µM·h] | AUC at 72 h [12] [µM·h]
C/C=C/C[C@@H](C)[C@@H](O)[C@H]1C(=O)N[C@@H](CC)C(=O)N(C)[C@H](C)C(=O)N(C)[C@@H]([C@@H](C)CN2CCN(CCOC)CC2)C(=O)N[C@@H](C(C)C)C(=O)N(C)[C@@H](CC(C)C)C(=O)N[C@@H](C)C(=O)N[C@H](C)C(=O)N(C)[C@@H](CC(C)C)C(=O)N(C)[C@@H](CC(C)C)C(=O)N(C)[C@@H](C(C)C)C(=O)N1C | 0.04 | 0.0012 | 0.0009 | 0.07 | 0.042 | > 50 | 13.2 | 1.2 | > 25 | 6.3 | 58.4 | 5.8 | 22.1
C/C=C/C[C@@H](C)[C@@H](O)[C@H]1C(=O)N[C@@H](CC)C(=O)N(C)[C@H](C)C(=O)N(CC)[C@@H](C(C)C)C(=O)N[C@@H](C(C)C)C(=O)N(C)[C@@H](CC(C)C)C(=O)N[C@@H](C)C(=O)N[C@H](C)C(=O)N(C)[C@@H](CC(C)C)C(=O)N(C)[C@@H](CC(C)C)C(=O)N(C)[C@@H](C(C)C)C(=O)N1C [ALISPORIVIR] | 0.046 | 0.001 | 0.001 | 0.07 | 0.116 | > 20 | 0.5 | 0.18 | 2.5 | 0.59 | 22.1 | 2.3 | 2.19
